ChEMBL document CHEMBL5223087, “First-in-Class Cyclic Temporin L Analogue: Design, Synthesis, and Antimicrobial Assessment” (J Med Chem, 2021)
Converted amounts (≈) assume the structure as drawn. The source made the active and inactive calls. The rule behind the calls is not given here. Bridge positions count the residues as written; N and C are the ends. Square brackets hold non-standard residues; d marks the D form. Peptide text beside a SMILES is read from it.

Tests used:
Escherichia coli = assay: Antimicrobial activity against Escherichia coli ATCC 25922 assessed as reduction in bacterial growth incubated for 16 to 18 hrs by microdilution susceptibility test; type: functional; settings: time 16-18 hrs
Summary of the method: (§1)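 Broth microdilution in Mueller–Hinton broth. Mid-log bacteria at 1 × 10⁶ CFU/mL final, peptide twofold serial dilutions 100 to 0.78 μM final. Incubated 16–18 h at 37 °C. MIC taken as the lowest concentration giving total (100%) growth inhibition.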

Acinetobacter baumannii = assay: Antimicrobial activity against Acinetobacter baumannii ATCC 19606 assessed as reduction in bacterial growth incubated for 16 to 18 hrs by microdilution susceptibility test; type: functional; settings: time 16-18 hrs; summary of the method: as §1
Staphylococcus aureus = assay: Antimicrobial activity against Staphylococcus aureus ATCC 25923 assessed as reduction in bacterial growth incubated for 16 to 18 hrs by microdilution susceptibility test; type: functional; settings: time 16-18 hrs; summary of the method: as §1
Priestia megaterium = assay: Antimicrobial activity against Bacillus megaterium Bm11 assessed as reduction in bacterial growth incubated for 16 to 18 hrs by microdilution susceptibility test; type: functional; settings: time 16-18 hrs; summary of the method: as §1
Pseudomonas aeruginosa = assay: Antimicrobial activity against Pseudomonas aeruginosa ATCC 27853 assessed as reduction in bacterial growth incubated for 16 to 18 hrs by microdilution susceptibility test; type: functional; settings: time 16-18 hrs; summary of the method: as §1
[1] = system: Staphylococcus epidermidis; assay: Antimicrobial activity against Staphylococcus epidermidis ATCC 12228 assessed as reduction in bacterial growth incubated for 16 to 18 hrs by microdilution susceptibility test; type: functional; settings: time 16-18 hrs; summary of the method: as §1
HaCaT [2] = assay: Cytotoxicity against human HaCaT cells assessed as reduction in cell viability at 50 uM measured after 24 hrs by MTT assay; type: toxicity, cell-based
Summary of the method: (§2)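 HaCaT keratinocytes seeded at 4 × 10⁴/well in DMEM with 4 mM glutamine and 2% FBS, no antibiotics, overnight at 37 °C, 5% CO2. Medium replaced with peptide-containing DMEMg for 2 or 24 h. MTT 0.5 mg/mL in Hank's buffer 4 h, formazan dissolved in acidified isopropanol, A570. Viability as % of untreated cells; mean of three independent experiments ± SEM.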

[3] = Disaggregation property of compound in LPS at 20 uM after 1 hr by Tht fluorescence based assay; type: physicochemical
Summary of the method: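 Peptide 20 μM incubated 1 h with LPS 1 mg/mL and ThT 25 μM. Aggregation read as ThT emission at 482 nm, excitation 450 nm. ThT alone and peptide alone served as controls.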

[4] = Membrano-lytic effect in bacterial inner membrane mimic DOPG/CL (58:42) large unilamellar vesicles at 50 uM by varian cary eclipse fluorescence spectrometry analysis; type: cell membranes
HaCaT [5] = assay: Cytotoxicity against human HaCaT cells assessed as reduction in cell viability at 25 uM measured after 2 hrs by MTT assay; type: toxicity, cell-based; summary of the method: as §2
[6] = Membrano-lytic effect in bacterial inner membrane mimic DOPE/DOPG/CL (63:23:12) large unilamellar vesicles at 10 uM by varian cary eclipse fluorescence spectrometry analysis; type: cell membranes
[7] = Membrano-lytic effect in bacterial inner membrane mimic DOPE/DOPG/CL (63:23:12) large unilamellar vesicles at 5 to 50 uM by varian cary eclipse fluorescence spectrometry analysis; type: cell membranes; settings: dose 5-50 µM
HaCaT [8] = assay: Cytotoxicity against human HaCaT cells assessed as reduction in cell viability at 50 uM measured after 2 hrs by MTT assay; type: toxicity, cell-based; summary of the method: as §2

| MIC (Escherichia coli) | MIC (Acinetobacter baumannii) | MIC (Staphylococcus aureus) | MIC (Priestia megaterium) | MIC (Pseudomonas aeruginosa) | MIC [1] | Activity [3] | Activity [4] | Activity [6] | Activity [7] | SMILES | Activity (HaCaT [2]) | Activity (HaCaT [5]) | Activity (HaCaT [8]) |
| --- | --- | --- | --- | --- | --- | --- | --- | --- | --- | --- | --- | --- | --- |
| > 100 µM | > 100 µM | > 100 µM | 100 µM (≈ 172 µg/mL) | > 100 µM | > 100 µM | – | – | – | – | CCC(C)[C@H](NC(=O)[C@H](CCCNC(=N)N)NC(=O)[C@]1(C)CCC/C=C/CCC[C@](C)(NC(=O)[C@H](Cc2ccccc2)NC(=O)[C@H](Cc2c[nH]c3ccccc23)NC(=O)[C@@H]2CCCN2C(=O)[C@@H](NC(=O)[C@@H](N)Cc2ccccc2)C(C)C)C(=O)N[C@@H](CCCCN)C(=O)N[C@@H](Cc2ccccc2)C(=O)N[C@H](CC(C)C)C(=O)N1)C(=O)N[C@@H](CC(C)C)C(N)=O (stereo partly drawn) | – | – | – |
| > 100 µM | – | – | – | > 100 µM | – | Active | Active | Active | Active | CC[C@H](C)[C@H](NC(=O)[C@H](CCCNC(=N)N)NC(=O)[C@@H]1CCCCn2cc(nn2)C[C@H](NC(=O)[C@H](Cc2ccccc2)NC(=O)[C@H](Cc2c[nH]c3ccccc23)NC(=O)[C@@H]2CCCN2C(=O)[C@@H](NC(=O)[C@@H](N)Cc2ccccc2)C(C)C)C(=O)N[C@@H](CCCCN)C(=O)N[C@@H](Cc2ccccc2)C(=O)N[C@@H](CC(C)C)C(=O)N1)C(=O)N[C@@H](CC(C)C)C(N)=O | < 20% | 60% | < 40% |
| > 100 µM | > 100 µM | > 100 µM | – | > 100 µM | > 100 µM | – | – | – | – | CC[C@H](C)[C@@H]1NC(=O)[C@H](CCCNC(=N)N)NC(=O)CNC(=O)[C@H](NC(=O)[C@H](Cc2ccccc2)NC(=O)[C@H](CCCCN)NC(=O)[C@H](CO)NC(=O)[C@H](Cc2ccccc2)NC(=O)[C@H](Cc2c[nH]c3ccccc23)NC(=O)[C@@H]2CCCN2C(=O)[C@@H](NC(=O)[C@@H](N)Cc2ccccc2)C(C)C)CCCCNC(=O)CC[C@@H](C(N)=O)NC1=O | – | – | – |
| > 100 µM | > 100 µM | > 100 µM | > 100 µM | > 100 µM | > 100 µM | – | – | – | – | CC[C@H](C)[C@H](NC(=O)[C@H](CCCNC(=N)N)NC(=O)CNC(=O)[C@@H](CC(C)C)NC(=O)[C@@H]1CCC(=O)NCCCC[C@H](NC(=O)[C@@H]2CCCN2C(=O)[C@@H](NC(=O)[C@@H](N)Cc2ccccc2)C(C)C)C(=O)N[C@@H](Cc2ccccc2)C(=O)N[C@@H](CO)C(=O)N[C@@H](CCCCN)C(=O)N1)C(=O)N[C@@H](CC(C)C)C(N)=O (H-FVPKFSKE[dL]GRIL-NH2; lactam 4-8) | – | – | – |
| – | – | 100 µM (≈ 167 µg/mL) | – | > 100 µM | – | – | – | – | – | CC[C@H](C)[C@H](NC(=O)[C@H](CCCNC(=N)N)NC(=O)[C@@H]1CSSC[C@H](NC(=O)[C@H](Cc2ccccc2)NC(=O)[C@H](Cc2c[nH]c3ccccc23)NC(=O)[C@@H]2CCCN2C(=O)[C@@H](NC(=O)[C@@H](N)Cc2ccccc2)C(C)C)C(=O)N[C@@H](CCCCN)C(=O)N[C@@H](Cc2ccccc2)C(=O)N[C@H](CC(C)C)C(=O)N1)C(=O)N[C@@H](CC(C)C)C(N)=O (H-FVPWFCKF[dL]CRIL-NH2; disulfide 6-10) | – | – | – |
| 25 µM (≈ 42.6 µg/mL) | – | – | – | > 100 µM | – | – | – | – | – | CC[C@H](C)[C@H](NC(=O)[C@H](CCCNC(=N)N)NC(=O)[C@@H]1CCCCNC(=O)CC[C@H](NC(=O)[C@H](Cc2ccccc2)NC(=O)[C@H](Cc2c[nH]c3ccccc23)NC(=O)[C@@H]2CCCN2C(=O)[C@@H](NC(=O)[C@@H](N)Cc2ccccc2)C(C)C)C(=O)N[C@@H](CCCCN)C(=O)N[C@@H](Cc2ccccc2)C(=O)N[C@H](CC(C)C)C(=O)N1)C(=O)N[C@@H](CC(C)C)C(N)=O (H-FVPWFEKF[dL]KRIL-NH2; lactam 6-10) | < 20% | 60% | < 40% |
| > 100 µM | > 100 µM | > 100 µM | – | > 100 µM | > 100 µM | – | – | – | – | CC[C@H](C)[C@@H]1NC(=O)[C@H](CCCNC(=N)N)NC(=O)CNC(=O)[C@@H](CC(C)C)NC(=O)[C@H](Cc2ccccc2)NC(=O)[C@H](CCCCN)NC(=O)[C@@H](NC(=O)[C@H](Cc2ccccc2)NC(=O)[C@H](Cc2c[nH]c3ccccc23)NC(=O)[C@@H]2CCCN2C(=O)[C@@H](NC(=O)[C@@H](N)Cc2ccccc2)C(C)C)CCCCNC(=O)CC[C@@H](C(N)=O)NC1=O (H-FVPWFKKF[dL]GRIE-NH2; lactam 6-13) | – | – | – |
